Calls of active or inactive are those of the source. The calls are words filed in the database; no cut-off is given here.
Key:
Leishmania donovani [1] = experiment: Reduction of parasitemia in Leishmania donovani infected BALB/c mouse at 3 mg/kg/day, ip for 5 days relative to control; format: functional; parameters: scale not given: the % may be the effect or the level left; conditions: route intraperitoneal
Outline: (§1)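 Infected BALB/c mice were dosed i.p. once daily for 5 days, starting 7 days post-infection. Vehicles were 10% DMSO/70% cremophor-ethanol (3:1)/20% PBS, or PBS for miltefosine. On day 14, Giemsa-stained liver smears were scored as amastigotes per 1000 liver cells × liver weight (mg) and compared with vehicle controls. 4–5 mice per group, SD.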

Leishmania donovani [2] = experiment: Antileishmanial activity against Leishmania donovani MHOM/SD/62/1S-CL2D axenic amastigotes after 3 days by tetrazolium dye based colorimetric assay; format: functional, organism-based; conditions: 72 h
Outline: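 Axenic amastigotes adapted from promastigotes and kept in amastigote medium at 37 °C. 6 × 10^4 cells per well, 2-fold compound dilutions, 3 days at 37 °C in 5% CO2. Growth read as tetrazolium (CellTiter) absorbance at 490 nm several hours after dye addition. IC50 from a four-parameter dose-response fit. Three or more separate experiments.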

Leishmania amazonensis = experiment: Antileishmanial activity against beta-lactamase transfected Leishmania amazonensis in CD1 mouse macrophages assessed as infected macrophages after 72 hrs; format: functional, organism-based
Outline: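 Starch-elicited peritoneal macrophages from CD-1 mice were plated at 1 × 10^6 cells/ml and adhered overnight. They were infected overnight at 34 °C with β-lactamase-expressing L. amazonensis (5 × 10^6 cells/ml) and washed. Twofold compound dilutions were applied for 72 h at 34 °C. Cells were lysed in 0.1% Triton X-100 with 100 µM nitrocefin for 4 h at 37 °C and read at A490. IC50 by four-parameter fit.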

[3] = Cytotoxicity against CD1 mouse macrophages at 13 uM after 72 hrs; format: cell-based; conditions: macrophage
Vero = experiment: Cytotoxicity against african green monkey Vero cells after 3 days by tetrazolium dye based colorimetric assay; format: cell-based; conditions: Chlorocebus sabaeus, 72 h
Outline: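 Vero cells were grown in alpha-MEM with 10% HI-FBS. 1 × 10^3 cells per well received 2-fold compound dilutions for 3 days at 37 °C, 5% CO2. Growth was read as tetrazolium (CellTiter) absorbance at 490 nm. IC50 by four-parameter dose-response fit.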

Leishmania donovani [4] = experiment: Antileishmanial activity against Leishmania donovani promastigotes assessed as induction of ROS production in by flow cytometric detection at 10 uM after 24 hrs; format: functional, organism-based
Outline: (§2)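 Log-phase promastigotes were loaded with 10 µg/ml CM-H2DCFDA in FBS-free medium for 60 min at 25 °C. They were then resuspended at 1 × 10^6 cells/ml and exposed to compounds in 1% DMSO for 24 h. Fluorescence was read by flow cytometry on 10,000 cells and normalized to vehicle controls (=1.0). H2O2 250 µM served as positive control. Three experiments, SEM.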

Leishmania donovani [5] = experiment: Antileishmanial activity against Leishmania donovani promastigotes assessed as induction of ROS production in by flow cytometric detection at 100 uM after 24 hrs; format: functional, organism-based; outline: as §2
Leishmania donovani [6] = experiment: Antiparasitic activity against Leishmania donovani promastigotes assessed as reduction of membrane potential 10 uM by rhodamine 123 assay; format: functional; parameters: scale not given: the % may be the effect or the level left
Outline: (§3)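 Promastigotes at 1 × 10^6 cells/ml were exposed to compounds in 1% DMSO for 24 h, at 10 µM and above. FCCP 100 µM for 2 h served as positive control. Cells were then stained with 1 µM rhodamine 123 for 1 h and read by flow cytometry. Results are % fluorescence reduction against vehicle controls. Three experiments, SEM.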

[7] = Cytotoxicity against CD1 mouse macrophages at 6.3 uM after 72 hrs; format: cell-based; conditions: macrophage
[8] = Cytotoxicity against CD1 mouse macrophages assessed as infected macrophages at 3.1 uM after 72 hrs; format: cell-based; conditions: macrophage
Leishmania donovani [9] = experiment: Reduction of parasitemia in Leishmania donovani LV82 promastigotes infected BALB/c mouse at 25 mg/kg/day, ip for 5 days relative to control; format: functional; parameters: scale not given: the % may be the effect or the level left; conditions: route intraperitoneal; outline: as §1
Leishmania donovani [10] = experiment: Antiparasitic activity against Leishmania donovani promastigotes assessed as reduction of membrane potential by rhodamine 123 assay; format: functional; parameters: scale not given: the % may be the effect or the level left; outline: as §3
Leishmania donovani [11] = experiment: Antileishmanial activity against Leishmania donovani promastigotes assessed as induction of ROS production in by flow cytometric detection at 0.1 uM after 24 hrs; format: functional, organism-based; outline: as §2
Leishmania donovani [12] = experiment: Antileishmanial activity against Leishmania donovani promastigotes assessed as induction of ROS production in by flow cytometric detection at 1 uM after 24 hrs; format: functional, organism-based; outline: as §2
Leishmania donovani [13] = experiment: Reduction of parasitemia in Leishmania donovani LV82 promastigotes infected BALB/c mouse at 50 mg/kg/day, ip for 5 days relative to control; format: functional; parameters: scale not given: the % may be the effect or the level left; conditions: route intraperitoneal
[14] = Lipophilicity, log P of the compound; format: physicochemical; conditions: octanol/water
Outline: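 clogP was calculated with the ChemAxon/Marvin program.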

Row | Compound | IC50 (Leishmania donovani [2]) [µM] | IC50 (Leishmania amazonensis) [µM] | IC50 (Vero) [µM] | further results
1 | CCCCCCCCCCCCCCCCOP(=O)([O-])OCC[N+](C)(C)C [MILTEFOSINE] |  |  |  | Activity (Leishmania donovani [1]): 41%
2 | Cc1cc(Sc2c([N+](=O)[O-])cc(C#N)cc2[N+](=O)[O-])c(Cl)cc1Cl | 1 | 5.8 | 11 | Activity [3]: Toxic; Activity (Leishmania donovani [4]): Active; Activity (Leishmania donovani [5]): Active; Activity (Leishmania donovani [6]): 90%
3 | Cc1cc(Sc2c(C(F)(F)F)cc(C(F)(F)F)cc2C(F)(F)F)c(Cl)cc1Cl | 100 |  |  | 
4 | CCSc1c([N+](=O)[O-])cc(C(F)(F)F)cc1[N+](=O)[O-] | 98 |  |  | 
5 | O=[N+]([O-])c1cc(C(F)(F)F)cc([N+](=O)[O-])c1SC1CCCCC1 | 35 |  |  | 
6 | Cc1cc(Sc2ccc(C(F)(F)F)cc2[N+](=O)[O-])c(Cl)cc1Cl | 98 |  |  | 
7 | Cc1cccc(Sc2c([N+](=O)[O-])cc(C(F)(F)F)cc2[N+](=O)[O-])c1 | 1.6 | 2.4 | 7.3 | Activity [7]: Toxic
8 | O=[N+]([O-])c1cc(C(F)(F)F)cc([N+](=O)[O-])c1Sc1ccccc1 | 0.96 | 2.6 | 6 | Activity [7]: Toxic
9 | COc1ccc(Sc2c([N+](=O)[O-])cc(C(F)(F)F)cc2[N+](=O)[O-])cc1 | 1.9 | 5.1 | 12 | 
10 | O=[N+]([O-])c1cc(C(F)(F)F)cc([N+](=O)[O-])c1Sc1ccc(Cl)cc1Cl | 0.4 | 2.6 | 4.3 | Activity [8]: Toxic
11 | COc1ccc(Sc2c([N+](=O)[O-])cc(C#N)cc2[N+](=O)[O-])cc1 |  |  |  | Activity (Leishmania donovani [9]): 28%
12 | O=[N+]([O-])c1cc(C(F)(F)F)cc([N+](=O)[O-])c1Oc1ccc(Cl)cc1Cl | 3.4 |  |  | 
13 | O=[N+]([O-])c1cc(C(F)(F)F)cc([N+](=O)[O-])c1Nc1ccc(Cl)cc1Cl | 25 |  |  | 
14 | Cc1cc(Sc2c([N+](=O)[O-])cccc2[N+](=O)[O-])c(Cl)cc1Cl | 23 |  |  | Activity (Leishmania donovani [10]): < 20%
15 | Cc1cc(Sc2c([N+](=O)[O-])cc(C(F)(F)F)cc2[N+](=O)[O-])c(Cl)cc1Cl | 0.56 | 3.4 | 9.7 | Activity [3]: Toxic; Activity (Leishmania donovani [11]): inactive; Activity (Leishmania donovani [12]): inactive; Activity (Leishmania donovani [5]): Active; Activity (Leishmania donovani [10]): Dose-dependent effect; Activity (Leishmania donovani [13]): -2%; logP [14]: 6.85
16 | Cc1cc([N+](=O)[O-])c(Sc2cc(C)c(Cl)cc2Cl)c([N+](=O)[O-])c1 | > 200 |  |  | Activity (Leishmania donovani [11]): inactive; Activity (Leishmania donovani [12]): inactive; Activity (Leishmania donovani [4]): inactive; Activity (Leishmania donovani [10]): < 20%
17 | Cc1cc(Sc2ccc([N+](=O)[O-])cc2)c(Cl)cc1Cl | 88 |  |  | 
18 | O=C(O)c1ccccc1Sc1c([N+](=O)[O-])cc(C(F)(F)F)cc1[N+](=O)[O-] | 7.3 |  |  | 
19 | Cc1cc(Sc2c([N+](=O)[O-])cc([N+](=O)[O-])cc2C(F)(F)F)c(Cl)cc1Cl | 0.62 | 1.8 | 5.2 | Activity [7]: Toxic
20 | COc1cc([C@@H]2c3cc4c(cc3[C@H](O)[C@H]3COC(=O)[C@H]23)OCO4)cc(OC)c1OC [PODOFILOX] |  |  | 0.023 | 
21 | Cc1cc(Sc2ncc(C(F)(F)F)cc2[N+](=O)[O-])c(Cl)cc1Cl | 59 |  |  | 
22 | O=[N+]([O-])c1cc(C(F)(F)F)cc([N+](=O)[O-])c1Sc1ccc(O)cc1 | 3.3 |  |  | 

Source: ChEMBL document CHEMBL1140848, “Redox-active dinitrodiphenylthioethers against Leishmania: synthesis, structure-activity relationships and mechanism of action studies” (Bioorg Med Chem, 2009)
